In ChEMBL document CHEMBL5058577, “EUbOPEN Chemogenomics Library 2 (Multiplex)” (2022):

Tested on: Fibroblast
Assay: Multiplex assay against human fibroblast
Format: toxicity, cell-based
Method in brief: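 Cells were classed with CellPathfinder machine-learning gating, first as Hoechst high-intensity objects or normal cells, then (normal cells) as healthy, pyknosed or fragmented nuclei, and finally (pyknosed cells) as mitotic or apoptotic. Staining of live cells at seeding used Hoechst33342, BioTracker Green Microtubule Cytoskeleton Dye, MitoTracker Red and Annexin V Alexa Fluor 680, with imaging on a CQ1 microscope at 37°C and 5% CO2 after compound addition. Tubulin, mitochondrial-mass and membrane-permeability phenotypes are per cents of healthy-nucleus cells.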

[1] = 12 h, 1 µM, compound concentration 1 uM, replicate 1
[2] = 12 h, 1 µM, compound concentration 1 uM, replicate 2
[3] = 12 h, 10 µM, compound concentration 10 uM, replicate 1
[4] = 12 h, 10 µM, compound concentration 10 uM, replicate 2
[5] = 24 h, 1 µM, compound concentration 1 uM, replicate 1
[6] = 24 h, 1 µM, compound concentration 1 uM, replicate 2
[7] = 24 h, 10 µM, compound concentration 10 uM, replicate 1
[8] = 24 h, 10 µM, compound concentration 10 uM, replicate 2
[9] = 48 h, 1 µM, compound concentration 1 uM, replicate 1
[10] = 48 h, 1 µM, compound concentration 1 uM, replicate 2
[11] = 48 h, 10 µM, compound concentration 10 uM, replicate 1
[12] = 48 h, 10 µM, compound concentration 10 uM, replicate 2

Cc1c(CC(=O)O)c2cccnc2n1Cc1ccc(S(C)(=O)=O)cc1C(F)(F)F [FEVIPIPRANT]
Population Apoptotic (%) [1]: 44%
Population Fragmented Nuclei (%) [1]: 22%
Population Healthy Nuclei (%) [1]: 60%
Population Hoechst High Intensity Objects (%) [1]: 3%
Population Membrane Permeable-Phenotype (%) [1]: 1%
Population Mitochondria Different-Phenotype (%) [1]: 3%
Population Mitotic Cells (%) [1]: 55%
Population Normal (%) [1]: 96%
Population Pyknosed Nuclei (%) [1]: 18%
Population Tubulin-Different-Phenotype (%) [1]: 20%
Total Cell Count [1]: 156
Population Apoptotic (%) [2]: 25%
Population Fragmented Nuclei (%) [2]: 33%
Population Healthy Nuclei (%) [2]: 48%
Population Membrane Permeable-Phenotype (%) [2]: 13%
Population Mitochondria Different-Phenotype (%) [2]: 12%
Population Mitotic Cells (%) [2]: 74%
Population Pyknosed Nuclei (%) [2]: 17%
Population Tubulin-Different-Phenotype (%) [2]: 56%
Population Apoptotic (%) [3]: 34%
Population Fragmented Nuclei (%) [3]: 10%
Population Healthy Nuclei (%) [3]: 71%
Population Hoechst High Intensity Objects (%) [3]: 3%
Population Membrane Permeable-Phenotype (%) [3]: 1%
Population Mitochondria Different-Phenotype (%) [3]: 4%
Population Mitotic Cells (%) [3]: 65%
Population Normal (%) [3]: 96%
Population Pyknosed Nuclei (%) [3]: 17%
Population Tubulin-Different-Phenotype (%) [3]: 25%
Total Cell Count [3]: 132
Population Apoptotic (%) [4]: 22%
Population Fragmented Nuclei (%) [4]: 21%
Population Healthy Nuclei (%) [4]: 54%
Population Hoechst High Intensity Objects (%) [4]: 5%
Population Membrane Permeable-Phenotype (%) [4]: 9%
Population Mitochondria Different-Phenotype (%) [4]: 6%
Population Mitotic Cells (%) [4]: 77%
Population Normal (%) [4]: 94%
Population Pyknosed Nuclei (%) [4]: 23%
Population Tubulin-Different-Phenotype (%) [4]: 55%
Total Cell Count [4]: 139
Population Apoptotic (%) [5]: 55%
Population Fragmented Nuclei (%) [5]: 14%
Population Healthy Nuclei (%) [5]: 66%
Population Hoechst High Intensity Objects (%) [5]: 3%
Population Membrane Permeable-Phenotype (%) [5]: 1%
Population Mitochondria Different-Phenotype (%) [5]: 5%
Population Mitotic Cells (%) [5]: 44%
Population Normal (%) [5]: 96%
Population Pyknosed Nuclei (%) [5]: 19%
Population Tubulin-Different-Phenotype (%) [5]: 23%
Total Cell Count [5]: 156
Population Apoptotic (%) [6]: 52%
Population Fragmented Nuclei (%) [6]: 35%
Population Healthy Nuclei (%) [6]: 47%
Population Membrane Permeable-Phenotype (%) [6]: 4%
Population Mitochondria Different-Phenotype (%) [6]: 8%
Population Mitotic Cells (%) [6]: 48%
Population Pyknosed Nuclei (%) [6]: 17%
Population Tubulin-Different-Phenotype (%) [6]: 50%
Total Cell Count [6]: 150
Population Apoptotic (%) [7]: 57%
Population Fragmented Nuclei (%) [7]: 16%
Population Healthy Nuclei (%) [7]: 67%
Population Hoechst High Intensity Objects (%) [7]: 1%
Population Membrane Permeable-Phenotype (%) [7]: 1%
Population Mitochondria Different-Phenotype (%) [7]: 2%
Population Mitotic Cells (%) [7]: 42%
Population Normal (%) [7]: 98%
Population Pyknosed Nuclei (%) [7]: 16%
Population Tubulin-Different-Phenotype (%) [7]: 24%
Total Cell Count [7]: 130
Population Apoptotic (%) [8]: 31%
Population Fragmented Nuclei (%) [8]: 22%
Population Healthy Nuclei (%) [8]: 55%
Population Hoechst High Intensity Objects (%) [8]: 7%
Population Membrane Permeable-Phenotype (%) [8]: 5%
Population Mitochondria Different-Phenotype (%) [8]: 5%
Population Mitotic Cells (%) [8]: 68%
Population Normal (%) [8]: 92%
Population Pyknosed Nuclei (%) [8]: 21%
Population Tubulin-Different-Phenotype (%) [8]: 52%
Total Cell Count [8]: 146
Population Apoptotic (%) [9]: 65%
Population Fragmented Nuclei (%) [9]: 16%
Population Healthy Nuclei (%) [9]: 67%
Population Hoechst High Intensity Objects (%) [9]: 5%
Population Membrane Permeable-Phenotype (%) [9]: 0%
Population Mitochondria Different-Phenotype (%) [9]: 4%
Population Mitotic Cells (%) [9]: 35%
Population Normal (%) [9]: 94%
Population Pyknosed Nuclei (%) [9]: 16%
Population Tubulin-Different-Phenotype (%) [9]: 16%
Total Cell Count [9]: 132
Population Apoptotic (%) [10]: 63%
Population Fragmented Nuclei (%) [10]: 39%
Population Healthy Nuclei (%) [10]: 47%
Population Hoechst High Intensity Objects (%) [10]: 6%
Population Membrane Permeable-Phenotype (%) [10]: 4%
Population Mitochondria Different-Phenotype (%) [10]: 8%
Population Mitotic Cells (%) [10]: 36%
Population Normal (%) [10]: 93%
Population Pyknosed Nuclei (%) [10]: 12%
Population Tubulin-Different-Phenotype (%) [10]: 47%
Total Cell Count [10]: 157
Population Apoptotic (%) [11]: 73%
Population Fragmented Nuclei (%) [11]: 22%
Population Healthy Nuclei (%) [11]: 62%
Population Hoechst High Intensity Objects (%) [11]: 2%
Population Membrane Permeable-Phenotype (%) [11]: 0%
Population Mitochondria Different-Phenotype (%) [11]: 3%
Population Mitotic Cells (%) [11]: 26%
Population Normal (%) [11]: 97%
Population Pyknosed Nuclei (%) [11]: 14%
Population Tubulin-Different-Phenotype (%) [11]: 29%
Total Cell Count [11]: 132
Population Apoptotic (%) [12]: 58%
Population Fragmented Nuclei (%) [12]: 32%
Population Healthy Nuclei (%) [12]: 53%
Population Membrane Permeable-Phenotype (%) [12]: 3%
Population Mitochondria Different-Phenotype (%) [12]: 2%
Population Mitotic Cells (%) [12]: 41%
Population Tubulin-Different-Phenotype (%) [12]: 52%
Total Cell Count [12]: 171
